pIC50: −log10 of the molar value. Activity calls are given as the source filed them. The calls are words filed in the database; no cut-off is given here.
Experiments:
[1] = system: SW-620; assay: Cytotoxicity against human SW-620 M-phenotype tumor organoid assessed as reduction in cell viability incubated for 72 hrs by CellTiter Glo assay; assay type: functional, cell-based; conditions: SW-620, 72 h
Method in brief: (§1)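 Isolated M-Phenotype cells plated at 2,000 cells/well in ultra-low-attachment round-bottom wells, centrifuged to aggregate, then given 2% Matrigel final. Grown 72 h at 37 °C/5% CO2 to form organoids, then dosed for 72 h. CellTiter Glo 3D added 1:1, shaken 45 min at room temperature, luminescence read. Normalised to 0.5% DMSO vehicle; triplicate experiments, technical n = 3.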

[2] = Inhibition of CHD1L-mediated TCF transcription in human HCT-116 M-phenotype cells incubated for 24 hrs by TOPflash luciferase reporter assay; assay type: cell-based; conditions: HCT-116, 24 h
Method in brief: (§2)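 M-Phenotype cells seeded at 20,000 (SW620) or 10,000 (HCT116) cells/well and transiently transfected with TOPflash for 72 h. Treated for 24 h. Luminescence read with One-Glo after PBS wash, normalised to total protein by BCA on a parallel plate.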

[3] = system: HCT-116; assay: Cytotoxicity against human HCT-116 M-phenotype tumor organoid assessed as reduction in cell viability incubated for 72 hrs by CellTiter Glo assay; assay type: functional, cell-based; conditions: HCT-116, 72 h; method in brief: as §1
[4] = system: SW-620; assay: Inhibition of cell stemness in human SW-620 M-phenotype cells assessed as reduction in colony formation; assay type: functional, cell-based
Method in brief: (§3)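 M-Phenotype cells plated at 200 (SW620) or 75 (HCT116) cells/well and treated continuously. Medium and drug replenished every three days over 7–10 days of growth. Colonies imaged by high-content imaging and counted. Duplicate experiments with triplicate technical replicates.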

[5] = system: HCT-116; assay: Inhibition of cell stemness in human HCT-116 M-phenotype cells assessed as reduction in colony formation; assay type: functional, cell-based; method in brief: as §3
[6] = Inhibition of recombinant catalytic CHD1L (unknown origin) preincubated for 10 mins followed by ATP addition measured after 1 hr by plate reader analysis; design: species or system Homo sapiens
Method in brief: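 800 nM catalytic CHD1L and 200 nM mononucleosome preincubated with inhibitor for 10 min at 37 °C in 50 mM Tris pH 7.5, 50 mM NaCl, 5 mM MgCl2, 2 mM DTT, 5% glycerol. Reaction started with 10 μM ATP, 1 h at 37 °C. Phosphate sensor added (500 nM), fluorescence read at ex 430/em 450. No-enzyme background; normalised to DMSO; triplicate.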

[7] = system: SW-620; assay: Cytotoxicity against human SW-620 tumor organoid assessed as reduction in cell viability incubated for 72 hrs by CellTiter Glo assay; assay type: functional, cell-based; conditions: SW-620, 72 h
[8] = Induction of mesenchymal-epithelial transition in human SW-620 M-phenotype tumor organoid assessed as downregulation of vimentin expression by fluorescence analysis; assay type: functional, cell-based
Method in brief: (§4)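 M-Phenotype organoids carry a dual reporter (VimPro-GFP, EcadPro-RFP). Dose-response over a 72 h treatment; vimentin promoter activity read as GFP fluorescence by 3D high-content imaging and normalised. Duplicate experiments.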

[9] = Inhibition of CHD1L-mediated TCF transcription in human SW-620 M-phenotype cells incubated for 24 hrs by TOPflash luciferase reporter assay; assay type: cell-based; conditions: SW-620, 24 h; method in brief: as §2
[10] = Cytotoxicty against CRC102 patient-derived tumor organoid assessed as reduction in cell viability incubated for 72 hrs by CellTiter Glo assay; assay type: functional, tissue-based; conditions: Homo sapiens, Colon cancer organoid
Method in brief: (§5)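 Patient cells washed with PBS, digested with TrypLE and passed through a 100 μm strainer. Seeded at 5,000 cells/well with 2% Matrigel and left 72 h to self-assemble as organoids, then dosed for 72 h. CellTiter Glo 3D added 1:1, 45 min at room temperature with shaking, luminescence read. Normalised to 0.5% DMSO; triplicate experiments, technical n = 3.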

[11] = Induction of mesenchymal-epithelial transition in human HCT-116 M-phenotype tumor organoid assessed as downregulation of vimentin expression by fluorescence analysis; assay type: functional, cell-based; method in brief: as §4
[12] = Cytotoxicty against CRC042 patient-derived tumor organoids assessed as reduction in cell viability incubated for 72 hrs by CellTiter Glo assay; assay type: functional; conditions: Homo sapiens, Neoplasm; method in brief: as §5
[13] = Toxicity in athymic nude mouse xenografted with human SW-620 cells assessed as change in body weight at 75 to 125 mg/kg, po measured after 28 days; assay type: organism-based; conditions: in vivo, dose 75-125 mg/kg, time 28 day
Method in brief: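 Female athymic nude mice (8 weeks old) bearing subcutaneous SW620 EMT dual-reporter M-Phenotype flank xenografts. Dosed by oral gavage at 75 or 125 mg/kg, or vehicle (10% DMSO, 90% PEG 400), once daily, 5 days/week, for 28–31 days. Body weight recorded twice weekly.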

[14] = system: SW-620; assay: Antitumor activity against human SW-620 cells xenografted in athymic nude mouse assessed as decrease in tumor volume at 75 to 125 mg/kg, po measured after 20 to 28 days by caliper method; assay type: functional, organism-based; conditions: dose 75-125 mg/kg, time 20-28 day
Method in brief: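 SW620 EMT dual-reporter M-Phenotype cells, 2 × 10^6 cells/100 μL in 1:1 Matrigel:RPMI 1640, injected subcutaneously into each flank of female athymic nude mice (8 weeks old). Randomised at day 5 to vehicle (10% DMSO, 90% PEG 400), 75 or 125 mg/kg. Oral gavage once daily, 5 days/week, for 28–31 days. Caliper tumour volume twice weekly by 4/3*[…]*(L/2)*(W/2)*(H/2).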

Structure (SMILES)	pIC50 [1]	pIC50 [2]	pIC50 [3]	pIC50 [4]	pIC50 [5]	pIC50 [6]	pIC50 [7]	pIC50 [8]	pIC50 [9]	pIC50 [10]	pIC50 [11]	pIC50 [12]	Activity [13]	Activity [14]
Cc1cc(Nc2ccc(NC(=O)Cc3c[nH]c4cc(Cl)ccc34)cc2)nc(N2CCCC2)n1	5.70	5.38	5.64	6.30	6.40	4.92	5.85	5.74	5.02	5.09	5.60	5.47		
Cc1cc(Nc2ccc(NC(=O)Cc3c[nH]c4ccccc34)cc2)nc(N2CCCC2)n1	5.96	5.16	5.85	5.96	6.05	5.48		5.82	4.96	5.05	5.72	5.21		
Cc1cc(Nc2ccc(NC(=O)Cc3cc(Cl)nc4ccccc34)cc2)nc(N2CCCC2)n1	5.89	5.31	5.66	6.52	6.70	4.92	5.62	5.89	5.31	5.46	5.59	5.51		
Cc1cc(Nc2ccc(NC(=O)Cc3c(C)[nH]c4ccccc34)cc2)nc(N2CCCC2)n1	5.64	5.16	5.66	5.80	6.05	4.80	5.80	5.77	5.19	4.96	5.57	5.40		
Cc1cc(Nc2ccc(NC(=O)Cc3cc(Br)cs3)cc2)nc(N2CCCC2)n1	5.59	5.06	5.37	5.80	6.10	5.48	5.59	5.48	4.92	5.08	5.30	5.38	Non-Toxic	Active
Cc1cc(Nc2ccc(NC(=O)Cc3cccs3)cc2)nc(N2CCCC2)n1	5.06	4.42	5.03		5.49	5.40	5.34	5.00	4.37	4.68	4.89	4.80		
Cc1cc(Nc2ccc(NC(=O)Cc3cccc4ccccc34)cc2)nc(N2CCCC2)n1		5.26	5.64	6.15	6.30	5.54		5.74	5.66	5.28	5.59	5.51		

— ChEMBL document CHEMBL5046283, “Design, Synthesis, and Biological Evaluation of the First Inhibitors of Oncogenic CHD1L” (J Med Chem, 2022)
